# ChEMBL document CHEMBL1154223, “Oxygenated lignans from the fruits of Schisandra arisanensis” (2009)
# Legend:
# Format in all cases: functional
# [1] = test system: PBMC; test: Inhibition of 0.2 ug/ml PHA-stimulated human PBMC proliferation assessed as [3H]thymidine uptake at 100 uM after 3 days by scintillation counting
# In short: (§1)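 Human PBMC at 2 × 10^6 cells/mL were plated with or without PHA and exposed to test compound at 100 µM. Cultures were kept at 37 °C in humidified 5% CO2-air for 3 days, then pulsed with tritiated thymidine at 1 µCi/well for 16 h. Cells were harvested onto glass fiber filters, and radioactivity was counted by scintillation. Results are given as % inhibition.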
# [2] = test system: PBMC; test: Inhibition of 5 ug/ml PHA-stimulated human PBMC proliferation assessed as [3H]thymidine uptake at 100 uM after 3 days by scintillation counting; in short: as §1
# [3] = test system: PBMC; test: Inhibition of human PBMC proliferation assessed as [3H]thymidine uptake at 100 uM after 3 days by scintillation counting; in short: as §1
# [4] = test system: PBMC; test: Inhibition of 5 ug/ml PHA-stimulated human PBMC proliferation assessed as [3H]thymidine uptake at 5 uM after 3 days by scintillation counting
# [5] = test system: PBMC; test: Inhibition of human PBMC proliferation assessed as [3H]thymidine uptake at 5 uM after 3 days by scintillation counting
Structure (SMILES),inhibition (INH) [1] [%],inhibition (INH) [2] [%],inhibition at 100 µM [3] [%],inhibition (INH) [4] [%],inhibition at 5 µM [5] [%]
C/C=C(/C)C(=O)O[C@H]1c2cc(OC)c(OC)c(OC)c2-c2c(cc(O)c(OC)c2OC)C[C@@H](C)[C@@]1(C)O,67,44.3,44.5,,
COc1cc([C@@H]2c3cc(OC)c(OC)cc3C(=O)[C@@H](C)[C@H]2C)ccc1O,82.7,95.6,61,,
C/C=C(/C)C(=O)O[C@H]1c2cc3c(c(OC)c2-c2c(cc(OC)c(OC)c2O)C[C@H](C)[C@]1(C)O)OCO3,16.4,14.6,12.7,,
CC=C(C)C(=O)O[C@H]1c2cc3c(c(OC)c2-c2c(cc(OC)c(OC)c2OC)C[C@H](C)[C@]1(C)O)OCO3,75.2,58.9,36.1,,
C/C=C(/C)C(=O)O[C@H]1c2cc(OC)c(OC)c(O)c2-c2c(cc3c(c2OC)OCO3)C[C@@H](C)[C@@]1(C)O,74,66.6,47,,
COc1cc2c(c(O)c1OC)-c1c(cc(O)c(OC)c1OC)C[C@H](C)[C@H](C)C2 [ARISANSCHININ F],81.7,92.9,58.5,,
COc1cc2c(c(O)c1OC)-c1c(cc(O)c(OC)c1OC)C[C@@H](C)[C@@H](C)C2 [ARISANSCHININ G],76.3,92.5,54.7,,
COc1cc([C@@H]2c3cc(OC)c(O)cc3C(=O)[C@@H](C)[C@H]2C)ccc1O [ARISANTETRALONE A],78.1,91.9,59.7,,
COc1cc([C@@H]2c3cc(O)c(OC)cc3C(=O)[C@@H](C)[C@H]2C)ccc1O [ARISANTETRALONE B],75.3,90.8,56.9,,
COc1cc2c(cc1O)C(=O)[C@@H](C)[C@@H](C)[C@@H]2c1ccc(OC)c(OC)c1 [ARISANTETRALONE C],76.3,89.3,54.1,,
COc1cc2c(cc1O)C(=O)[C@H](C)[C@@H](C)[C@@H]2c1ccc(OC)c(OC)c1 [ARISANTETRALONE D],70.1,83.9,34.1,,
C/C=C/C[C@@H](C)[C@@H](O)[C@H]1C(=O)N[C@@H](CC)C(=O)N(C)CC(=O)N(C)[C@@H](CC(C)C)C(=O)N[C@@H](C(C)C)C(=O)N(C)[C@@H](CC(C)C)C(=O)N[C@@H](C)C(=O)N[C@H](C)C(=O)N(C)[C@@H](CC(C)C)C(=O)N(C)[C@@H](CC(C)C)C(=O)N(C)[C@@H](C(C)C)C(=O)N1C [CYCLOSPORINE],,,,89.9,25.5
COc1cc2c(c(OC)c1OC)-c1c(cc3c(c1OC)OCO3)[C@H](OC(=O)c1ccccc1)[C@@](C)(O)[C@@H](C)C2 [GOMISIN G],75.8,88.6,46.2,,
COc1cc(C[C@@H](C)[C@@H](C)Cc2cc(O)c(OC)c(OC)c2)cc(O)c1OC [PREGOMISIN],83,95.6,63.9,,
COc1cc2c(c(O)c1OC)-c1c(cc(OC)c(OC)c1OC)C[C@@H](C)[C@@H](C)C2 [SCHISANHENOL],80.1,76,60.8,,
